Source: ChEMBL document CHEMBL4842354, “Synthesis, structure-activity relationships, cocrystallization and cellular characterization of novel smHDAC8 inhibitors for the treatment of schistosomiasis” (Eur J Med Chem, 2021)

Tests used:
Schistosoma mansoni [1] = assay: Antischistosomal activity against Schistosoma mansoni schistosomula at 10 uM incubated for 48 hrs by Alamar Blue assay; format: functional
Method in brief: (§1)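 S. mansoni newly transformed schistosomula from mechanically transformed cercariae, 100 NTS/well in Medium 199 with 10% FCS, penicillin, streptomycin and rifampicin. Pre-cultured 3 h at 37°C, 5% CO2. Compounds from 20 mM DMSO stocks, final 10 or 20 μM. Alamar Blue added after 48 h exposure, then 24 h more. Resorufin read at Ex 530/Em 590 nm. Live and ethanol-killed larvae as controls; triplicate wells, two biological replicates.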

Histone deacetylase 8 [2] = target: T1, Histone deacetylase 8 (Schistosoma mansoni, UniProt A5H660); assay: Inhibition of Schistosoma mansoni HDAC8 using Fluor de Lys as substrate incubated for 90 mins by fluorescence method
T1 sequence (A5H660 whole entry): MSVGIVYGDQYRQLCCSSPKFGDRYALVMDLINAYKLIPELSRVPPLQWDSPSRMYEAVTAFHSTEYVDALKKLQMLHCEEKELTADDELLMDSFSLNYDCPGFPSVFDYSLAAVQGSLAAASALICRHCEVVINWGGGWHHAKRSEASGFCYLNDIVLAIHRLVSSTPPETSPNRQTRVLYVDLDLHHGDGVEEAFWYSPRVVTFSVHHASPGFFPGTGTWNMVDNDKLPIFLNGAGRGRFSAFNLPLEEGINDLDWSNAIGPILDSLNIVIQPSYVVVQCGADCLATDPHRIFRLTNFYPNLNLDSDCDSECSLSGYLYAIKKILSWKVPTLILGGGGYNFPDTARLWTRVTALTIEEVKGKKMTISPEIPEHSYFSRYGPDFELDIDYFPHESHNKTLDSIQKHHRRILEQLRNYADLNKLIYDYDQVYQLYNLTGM
Method in brief: (§2)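 Recombinant smHDAC8 or hHDAC8 (Romier lab) run to Fluor de Lys HDAC8 kit protocol. Substrate H2N-Arg-His-Lys(Ac)-Lys(Ac)-AMC at 50 μM with increasing inhibitor concentrations, 90 min at 37°C. Stop solution holding inhibitor plus trypsin, then 20 min at 37°C to release AMC. Fluorescence read at Ex 355/Em 460 nm.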

[3] = target: T2, Protein deacetylase HDAC6 (Homo sapiens, UniProt Q9UBN7); assay: Inhibition of recombinant human HDAC6 using ZMAL as substrate incubated for 90 mins by fluorescence based micro plate assay
T2 sequence (Q9UBN7 whole entry): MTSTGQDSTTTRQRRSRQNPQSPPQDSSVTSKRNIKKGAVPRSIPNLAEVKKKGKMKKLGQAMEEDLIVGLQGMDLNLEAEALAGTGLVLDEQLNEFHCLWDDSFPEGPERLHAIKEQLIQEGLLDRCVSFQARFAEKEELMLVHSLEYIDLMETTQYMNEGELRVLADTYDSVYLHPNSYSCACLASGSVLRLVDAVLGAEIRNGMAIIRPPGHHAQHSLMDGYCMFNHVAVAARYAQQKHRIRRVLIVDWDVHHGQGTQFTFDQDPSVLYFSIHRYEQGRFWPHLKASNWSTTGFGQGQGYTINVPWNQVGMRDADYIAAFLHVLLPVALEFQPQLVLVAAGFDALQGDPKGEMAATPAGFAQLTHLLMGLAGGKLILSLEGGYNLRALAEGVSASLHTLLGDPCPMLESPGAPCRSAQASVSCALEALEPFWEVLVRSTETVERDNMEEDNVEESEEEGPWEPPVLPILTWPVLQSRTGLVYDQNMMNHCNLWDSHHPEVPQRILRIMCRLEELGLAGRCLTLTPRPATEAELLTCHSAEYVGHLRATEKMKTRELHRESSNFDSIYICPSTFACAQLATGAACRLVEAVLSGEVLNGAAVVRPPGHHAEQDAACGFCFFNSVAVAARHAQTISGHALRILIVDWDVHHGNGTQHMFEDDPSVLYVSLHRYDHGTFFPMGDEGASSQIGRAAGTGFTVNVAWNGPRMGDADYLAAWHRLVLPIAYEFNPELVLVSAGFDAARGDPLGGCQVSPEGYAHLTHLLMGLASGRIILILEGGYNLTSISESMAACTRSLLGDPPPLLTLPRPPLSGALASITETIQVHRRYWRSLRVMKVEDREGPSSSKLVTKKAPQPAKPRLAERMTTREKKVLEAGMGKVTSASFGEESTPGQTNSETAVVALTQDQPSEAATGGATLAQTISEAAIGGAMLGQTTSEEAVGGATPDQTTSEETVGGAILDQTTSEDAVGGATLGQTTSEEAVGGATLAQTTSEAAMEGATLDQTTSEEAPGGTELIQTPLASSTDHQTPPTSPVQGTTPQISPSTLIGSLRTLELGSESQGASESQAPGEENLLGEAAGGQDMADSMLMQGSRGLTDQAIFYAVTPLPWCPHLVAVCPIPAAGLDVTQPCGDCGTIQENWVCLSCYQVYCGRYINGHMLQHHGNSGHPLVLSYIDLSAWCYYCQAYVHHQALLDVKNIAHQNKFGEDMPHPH

Schistosoma mansoni [4] = assay: Antischistosomal activity against Schistosoma mansoni schistosomula at 20 uM incubated for 48 hrs by Alamar Blue assay; format: functional; method in brief: as §1
HEK293 = assay: Cytotoxicity against human HEK293 assessed as reduction in cell viability at 50 uM measured for 24 hrs by Alamar Blue assay; format: cell-based; settings: hek293, 24 h
Method in brief: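 HEK293 cells in DMEM with 10% FCS and 5 mM glutamine at 37°C, 5% CO2, seeded at 1.5×10^3 cells/well. Compounds added at 50 μM. AlamarBlue added after 24 h and incubated a further 21 h. Resorufin fluorescence read at Ex 530/Em 590 nm. Triplicates; daunorubicin positive control.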

Histone deacetylase 1 = Histone deacetylase 1 (Homo sapiens, UniProt Q13547); assay: Inhibition of recombinant human HDAC1 using ZMAL as substrate incubated for 90 mins by fluorescence based micro plate assay
Histone deacetylase 1, sequence (Q13547 whole entry): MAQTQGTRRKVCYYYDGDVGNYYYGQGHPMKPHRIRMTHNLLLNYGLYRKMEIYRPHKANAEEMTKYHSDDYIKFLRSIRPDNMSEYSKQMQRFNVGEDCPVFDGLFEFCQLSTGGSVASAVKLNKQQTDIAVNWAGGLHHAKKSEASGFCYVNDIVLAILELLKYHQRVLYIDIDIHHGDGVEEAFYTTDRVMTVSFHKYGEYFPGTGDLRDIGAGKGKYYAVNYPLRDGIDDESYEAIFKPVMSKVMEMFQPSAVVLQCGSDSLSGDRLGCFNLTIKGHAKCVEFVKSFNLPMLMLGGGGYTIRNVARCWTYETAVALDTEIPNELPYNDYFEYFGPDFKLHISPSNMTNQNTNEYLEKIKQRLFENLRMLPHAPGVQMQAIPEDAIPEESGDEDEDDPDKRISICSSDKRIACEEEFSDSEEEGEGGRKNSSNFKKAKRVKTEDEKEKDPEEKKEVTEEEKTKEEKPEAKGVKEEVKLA

Histone deacetylase 8 [5] = target: T3, Histone deacetylase 8 (Homo sapiens, UniProt Q9BY41); assay: Inhibition of human recombinant HDAC8 using H2N-Arg-His-Lys(Ac)-Lys(Ac)-AMC as substrate after 90 mins by fluorescence based micro plate assay
T3 sequence (Q9BY41 whole entry): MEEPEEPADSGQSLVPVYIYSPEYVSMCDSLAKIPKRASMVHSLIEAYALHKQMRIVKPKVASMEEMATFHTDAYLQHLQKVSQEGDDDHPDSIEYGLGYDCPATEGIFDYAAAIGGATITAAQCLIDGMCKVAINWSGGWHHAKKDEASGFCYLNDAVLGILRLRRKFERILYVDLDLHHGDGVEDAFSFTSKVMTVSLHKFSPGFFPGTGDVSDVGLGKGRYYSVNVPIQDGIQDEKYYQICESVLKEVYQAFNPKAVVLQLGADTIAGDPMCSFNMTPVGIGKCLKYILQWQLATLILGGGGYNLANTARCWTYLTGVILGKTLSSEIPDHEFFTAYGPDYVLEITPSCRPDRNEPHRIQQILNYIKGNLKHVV

[6] = target: T4, Histone deacetylase 8 (Homo sapiens) (UniProt Q9BY41); assay: Inhibition of human recombinant HDAC8 at 1 uM using H2N-Arg-His-Lys(Ac)-Lys(Ac)-AMC as substrate after 90 mins by fluorescence based micro plate assay; method in brief: as §2
T4 sequence (whole entry): T3 sequence (Q9BY41 whole entry)

| SMILES | Activity (Schistosoma mansoni [1]) [%] | IC50 (Histone deacetylase 8 [2]) [nM] | IC50 [3] [nM] | Activity (Schistosoma mansoni [4]) [%] | Activity (HEK293) [%] | IC50 (Histone deacetylase 1) [nM] | IC50 (Histone deacetylase 8 [5]) [nM] | inhibition [6] [%] |
| --- | --- | --- | --- | --- | --- | --- | --- | --- |
| Cc1ccc(C(=O)NO)cc1C(=O)Nc1ccc(Cl)cc1 | 69.1 | 330 | 600 | 50.2 | 67.6 | 3370 |  |  |
| O=C(NO)c1ccc(Cl)c(NC(=O)c2ccc(-c3ccccc3)cc2)c1 | 62.3 | 400 | 160 | 55.1 | 81.7 | 10900 | 450 |  |
| COc1ccc(C(C)=O)cc1NC(=O)c1cc(C(=O)NO)ccc1C | 75.2 | 180 |  | 69.5 | 94.8 |  | 90 |  |
| COc1ccc(C(=O)NO)cc1NC(=O)c1ccc(-c2ccc(F)cc2)cc1Cl | 74.6 | 320 |  | 60.5 | 83.5 |  |  | 48 |
| CCOc1ccc(C(C)=O)cc1NC(=O)c1cc(C(=O)NO)ccc1Cl | 57 | 140 | 110 | 33.1 | 60.6 | 18100 | 220 |  |
| COc1ccc(C(=O)NO)cc1NC(=O)c1cccc2c1/C(=N/O)c1ccccc1-2 | 98.5 | 320 |  | 96 | 76.6 |  | 150 |  |
| CCOc1ccc(C(C)=O)cc1NC(=O)c1cccc(C(=O)NO)c1 | 81 | 160 | 120 | 67.3 | 81.2 | 7700 | 590 |  |
| COc1ccc(C(=O)NO)cc1C(=O)Nc1ccc(Cl)cc1 | 77.3 | 310 |  | 59.2 | 27.5 |  |  |  |
| COc1ccc(C(=O)NO)cc1NC(=O)c1ccc2[nH]c3c(c2c1)CN(C)CC3.Cl | 98 | 200 |  | 100 | 71.1 |  | 290 |  |
| CCOc1ccc(C(C)=O)cc1NC(=O)c1cc(C(=O)NO)ccc1OC | 64.3 | 330 |  | 56.7 | 59.9 |  |  | 61 |
| O=C(C1CCCCC1)N1CC(=O)N2CCc3ccccc3C2C1 (stereo not drawn) [PRAZIQUANTEL] | 92.1 |  |  | 88.9 | 99.3 |  |  |  |
| COc1ccc(C(=O)NO)cc1NCc1cccc2c1oc1ccccc12 |  | 450 |  |  |  |  | 860 |  |
| COc1ccc(C(C)=O)cc1NC(=O)c1cc(C(=O)NO)ccc1Cl | 62.6 | 290 |  | 32.3 | 89.1 |  | 90 |  |
| Cc1ccc(C(=O)NO)cc1NC(=O)c1cccc(OCc2c(Cl)cccc2Cl)c1 | 38.4 | 520 |  | 22.3 | 66.6 |  |  | 34 |
| COc1ccc(C(=O)NO)cc1NC(=O)c1nc2ccccc2[nH]1 | 69.5 | 580 |  | 47.1 | 83.5 |  |  | 29 |
| O=C(NO)c1ccc(Cl)c(NC(=O)c2ccc(-c3ccc(F)cc3)cc2Cl)c1 | 63.4 | 280 |  | 56.6 | 82.2 |  |  | 25 |
| COc1ccc(C(=O)NO)cc1NC(=O)c1cccc(OCc2ccccc2)c1 | 61 | 610 |  | 56.2 | 95.4 |  |  | 59 |
| CCCOc1ccc(C(=O)Nc2cc(C(=O)NO)ccc2OC)cc1 | 70.7 | 730 |  | 51.6 | 93.2 |  |  | 66 |
| COc1ccc(C(=O)NO)cc1C(=O)Nc1ccc(Cl)cc1Cl | 88.2 | 180 |  | 83.4 | 58.3 |  |  | 31 |
| CCOc1ccc(C(=O)NO)cc1NC(=O)c1ccc(Cl)cc1Cl | 56.2 | 100 | 7740 | 56.4 | 86.8 | 21100 | 230 |  |
| COc1ccc(C(=O)NO)cc1NC(=O)c1ccc(OC(C)C)cc1 | 72.6 | 730 |  | 56.2 | 93.1 |  |  |  |
| COc1ccc(C(=O)NO)cc1NC(=O)c1cccc2cccnc12 | 62 | 330 |  | 40 | 77 |  | 180 |  |
| COc1ccc(C(=O)NO)cc1C(=O)Nc1ccc2sccc2c1 | 82.1 | 220 |  | 77.1 | 95.6 |  | 100 |  |
| Cc1ccc(C(=O)NO)cc1NC(=O)c1cccc(OCc2ccccc2)c1 | 67.3 | 450 |  | 46.5 | 81.4 |  |  | 60 |
| COc1ccc(C(=O)NO)cc1NC(=O)c1ccc(-c2ccccc2)cc1 | 64.8 | 290 | 390 | 33.4 | 12.3 |  | 130 |  |
| COc1ccc(C(=O)Nc2cc(C(=O)NO)ccc2OC)c(OC)c1 | 65.3 | 2080 |  | 66.5 | 88.4 |  |  | 63 |
| CCOc1ccc(C(C)=O)cc1NC(=O)c1cc(C(=O)NO)ccc1C | 42.1 | 210 |  | 37 | 87.7 |  | 70 |  |
